# Screening data (PubChem)
# KCNK3 inh: human KCNK3 channel inhibition, primary screen; B-score at 10 µM; hit rate 0.84% among 340,000; CHO-KCNK3 thallium flux, FluxOR fluorescence; stronger effect = lower value; O14649;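 active means B-score under library mean minus 4 SD, starting fluorescence ratio at most library mean plus 5 SD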;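 further: more negative B-score means stronger inhibition of thallium flux through KCNK3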
# KCNQ1 block: blocks the human KCNQ1 potassium channel; CHO-K1 KCNQ1, FluxOR thallium flux fluorescence; stronger effect = higher value; B-score at 10 µM; hit rate 1.3% among 310,000; AID 2642;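 active means compounds whose thallium flux B-score, printed positive for inhibition, exceeds three library SD while starting fluorescence stays within three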;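 further: channel opened by potassium depolarization with thallium stimulus after 20 min compound exposure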
# Kir21 block: blocks the mouse Kir2.1 inward-rectifier potassium channel | P35561 | HEK293-Kir2.1, FluxOR thallium flux fluorescence; stronger effect = lower value | B-score at 10 µM | hit rate 0.85% among 310,000 | AID 1672;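 active means fluorescence ratio B-score at or below minus 3 SD of library scores, with starting-brightness B-score within 2 SD, cut at about -4.2 in these data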;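 further: channel flux triggered by added potassium and thallium sulfate stimulus; B-score of peak minus minimum fluorescence over baseline after thallium stimulus; more negative B-score means stronger Kir2.1 block with less thallium influx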
# KCNK9 inh: inhibitors of human KCNK9 two-pore domain potassium channel. Q9NPC2. HEK293 KCNK9, FluxOR thallium flux fluorescence; stronger effect = lower value. B-score at 10 µM. hit rate 1.2% among 310,000;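 active means ratio B-score over 3 SD below the library mean, with starting fluorescence within 5 SD of its mean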;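 further: negative B-score means less thallium flux so channel inhibition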
# Target sequence (Q9NPC2 whole entry, looked up, the tested form may be a part): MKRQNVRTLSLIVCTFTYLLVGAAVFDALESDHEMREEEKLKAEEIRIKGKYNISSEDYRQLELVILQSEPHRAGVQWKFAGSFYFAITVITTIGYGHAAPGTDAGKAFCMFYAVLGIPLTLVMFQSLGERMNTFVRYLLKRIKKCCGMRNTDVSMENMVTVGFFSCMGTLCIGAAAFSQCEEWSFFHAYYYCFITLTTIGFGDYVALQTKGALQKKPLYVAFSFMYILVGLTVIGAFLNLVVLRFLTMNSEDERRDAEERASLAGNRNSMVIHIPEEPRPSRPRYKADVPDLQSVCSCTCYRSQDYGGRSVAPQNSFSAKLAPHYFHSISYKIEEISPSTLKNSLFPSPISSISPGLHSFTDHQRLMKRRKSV
# KCNQ1 act: potentiators or activators of human KCNQ1 potassium channel; P51787; CHO-K1 KCNQ1, thallium flux FluxOR fluorescence; stronger effect = higher value; B-score at 10 µM; hit rate 0.35% among 310,000; AID 2648;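 active means fluorescence ratio B-score, a plate-corrected score, at least three library SD, with initial intensity B-score within 5 SD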
#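 System: CHO-K1 cells stably expressing KCNQ1 / Medium: assay buffer for compound exposure, DMSO matched across wells / Reagent: thallium- and potassium-containing depolarizing buffer / Compound: one concentration, matched DMSO / Incubation: 20 min compound pretreatment at room temperature / Measured by: kinetic FluxOR fluorescence, 10 s baseline plus 110 s post-stimulus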
# hERG rescue: hERG (human) protection from proarrhythmic block; activation (rescue from dofetilide block), less the hit threshold, % at 10 µM; Q12809; AID 1511; hit rate 0.51% among 310,000; CHO-hERG, FluxOR thallium flux, dofetilide IC70 present;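 active means activation above the mean of controls blocked by dofetilide plus 5 SD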;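 further: thallium influx through hERG after potassium depolarization seen as dye fluorescence rise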
# A number is an active result; – = inactive; · = no result given. This is a sample that favours compounds with a hit; in the whole collection about 3.8% have one here.
SMILES,KCNK3 inh,KCNQ1 block,Kir21 block,KCNK9 inh,KCNQ1 act,hERG rescue
CCC(C)c1ccccc1NC(=S)NC(=O)c1ccco1 (stereo not drawn),–,–,–,–,29,32
O=C(NC(=S)Nc1nc(-c2ccccc2)cs1)c1ccco1,–,–,–,–,30,25
COc1ccc(CCNC(=O)COc2cccc3c2OC(C)(C)C3)cc1OC,–,–,-5.75,–,–,–
CC(C)(C)c1ccc(C(=O)Nc2ccc(Oc3cccnc3)nc2)cc1,–,–,–,–,–,–
CCCCNC(=O)CNC(=S)N(Cc1ccccc1)Cc1cccs1,–,–,–,–,–,–
CC(C)(C)NCCOCCOc1ccccc1-c1ccccc1,–,–,–,–,–,–
O=c1[nH]c(NCCO)nc2c1C1(CCCC1)Cc1ccccc1-2,–,–,–,–,–,–
Nc1cnc(CNc2ccccc2Cl)cn1,–,–,–,–,–,–
C=CCNC(=O)c1ccccc1NC(=O)C1CC(=O)N(C(C)C)C1 (stereo not drawn),–,–,–,–,–,–
OCCc1ccc(O)c(-n2nc3ccccc3n2)c1,–,–,–,–,–,–
COc1ccc(-c2nc(-c3cccs3)c(-c3cccs3)[nH]2)cc1O,–,–,-5.6,–,–,–
CCCN1C(=O)SC(CC(=O)Nc2ccccc2)C1=O (stereo not drawn),–,–,–,–,–,8.6
Cc1cc(C[n+]2ncsc2N)c2ncccc2c1,–,–,–,–,–,–
CC1CC(C)CN(CCOCCSc2ccc(Cl)cc2)C1 (stereo not drawn),–,–,-4.52,–,–,–
COc1ccccc1CNC(=O)[C@H](C)NC(=O)C1CCN(C(=O)[C@@H](N)CC(C)C)CC1,–,–,–,–,–,–
O=[N+]([O-])c1ccc(NCCNS(=O)(=O)c2ccccc2)c(C(F)(F)F)c1,–,–,-5.8,–,–,–
O=C(NC(=S)N1CCN(C/C=C/c2ccccc2)CC1)c1ccc(F)cc1,–,–,–,–,8,–
O=S(=O)(CCSc1nc2ccccc2o1)c1nc2ccccc2s1,–,–,–,–,–,–
CCn1c(/C=C/c2ccccc2)nc2ccccc21,–,–,–,–,–,–
COc1ccc2[nH]c(=O)c(CN(Cc3ccco3)C(c3nnnn3Cc3ccccc3)C(C)C)cc2c1 (stereo not drawn),–,7,–,–,–,–
O=C(Nc1nc(-c2ccc(S(=O)(=O)N3CCCCCC3)cc2)cs1)c1cccs1,–,–,–,–,–,–
O=C(NNC(=S)NCCc1ccccc1)c1ccc(Br)s1,–,8,–,–,–,–
O=C(O)C[C@H](O)C[C@H](O)/C=C/c1c(C2CC2)nc2ccccc2c1-c1ccc(F)cc1,·,–,–,–,–,–
O=C1CSC(c2cccnc2)N1Cc1ccc(Cl)cc1Cl (stereo not drawn),–,–,-4.4,–,–,–
CCCCCCNC(=O)CNC(=S)N(Cc1cccs1)C1CCCCC1,–,7,–,–,–,–
SMILES,KCNK3 inh,KCNQ1 block,Kir21 block,KCNK9 inh,KCNQ1 act,hERG rescue
CC(=O)Nc1ccc(S(=O)(=O)N2CCC(C(=O)O)CC2)cc1,–,–,–,–,10,–
CC1(C)Cc2c(sc3c2c(N)nc(=S)n3Cc2ccccc2)CO1,·,–,–,–,–,–
COCCNC(=O)c1cc2oc3ccccc3c2n1C,–,–,–,–,–,–
CCOc1ccccc1C(=O)N[C@H](C(=O)OCc1cc(=O)oc2cc(C)ccc12)C(C)C,–,–,–,-6.7,–,–
COc1ccc(C)cc1S(=O)(=O)N1CCc2ccccc2C1,–,–,-4.26,–,–,–
O=C(Cn1nnc2ccccc21)c1cccc([N+](=O)[O-])c1,–,–,–,–,–,5.3
Cc1cc2c(SCC(=O)Nc3ccccc3O)ncnc2s1,–,·,·,·,·,·
O=C(Nc1ccc(N2CCCC2)c(S(=O)(=O)Nc2cccc(C(F)(F)F)c2)c1)c1cccs1,–,–,–,-7,–,–
CCN1C2OC3OC4C(OC3OC2N(CC)S1(=O)=O)N(CC)S(=O)(=O)N4CC (stereo not drawn),–,–,–,–,–,–
Cc1cc(O)c2c(c1)C(=O)c1cc(O)cc(O)c1C2=O,–,6,–,–,–,–
CCOC(=O)C1=C(C)NC(C)=C(C(=O)OC)C1c1cccc([N+](=O)[O-])c1 (stereo not drawn),–,–,–,–,–,–
COc1ccc(-c2c(C)nn(-c3ccccc3)c2N)cc1OC,–,–,–,–,–,4.7
Oc1ccc(C[C@H]2CNCCN2CCC23CC4CC(CC(C4)C2)C3)cc1,–,6,–,–,–,–
Cc1ccc(C)c(C(=O)COC(=O)Cn2c(C)csc2=O)c1,–,–,–,–,–,–
O=C(Cc1ccc(Cl)cc1)NNC(=O)C1CC=CCC1C(=O)O (stereo not drawn),–,–,–,–,–,–
Cc1ccc(S(=O)(=O)Nc2ncnc3sc(C)c(C)c23)cc1,–,·,·,·,·,·
Cc1ccccc1NC(=O)N1CCN(S(=O)(=O)c2ccccc2)CC1,–,–,–,–,–,–
CN(Cc1ccccc1)C(=S)NC(=O)c1cccs1,–,–,–,–,39,–
CC(C)CNC(=O)[C@@H]1CSC2c3ccccc3C(=O)N21 (stereo partly drawn),–,–,–,–,–,–
COc1ccc(CNC(=O)Cc2cn(C)c3ccccc23)c(OC)c1,–,–,-4.3,–,–,–
COC(=O)C1=C(C)N(Cc2ccccc2)C(=NCC(C)C)N[C@H]1c1ccccc1,·,–,-8.2,–,–,–
CCOC(=O)c1c(C)[nH]c(C)c1C(=O)COC(=O)Cc1ccc(OC)c(OC)c1,–,·,·,·,·,·
Cc1ccc(CN(C(=O)c2csnn2)C(C(=O)NC2CCCC2)c2ccc(C)o2)cc1 (stereo not drawn),–,–,–,-6.8,–,–
COc1ccc(C)cc1S(=O)(=O)n1cnc2ccccc21,–,–,–,–,–,–
CNC(=O)c1sccc1SCc1ccc(Cl)cc1Cl,–,–,-5.22,–,–,–
SMILES,KCNK3 inh,KCNQ1 block,Kir21 block,KCNK9 inh,KCNQ1 act,hERG rescue
CC1(C)N=C(N)NC(Nc2ccccc2Cl)=N1,–,–,–,–,–,–
Oc1c(Br)cc(Br)cc1CNc1cnc2ccccc2c1,–,6,–,–,–,–
CCNc1nc(NCC)n2c(SCC(=O)Nc3ccccc3)nnc2n1,–,–,–,–,–,6.5
COc1ccc(CCNCc2ccc(OCc3ccccc3)cc2)cc1,–,–,-5.44,–,–,–
Cn1c(NNC(=O)C(c2ccccc2)c2ccccc2)cc(=O)n(C)c1=O,–,–,–,–,–,4.9
CC(=O)Nc1ccccc1C(=O)C(=O)Nc1ccc(Cl)cc1,–,–,–,–,–,8.2
C/C(=N\NC(=O)C1(C)CC1(Br)Br)c1cccc(NC(=O)C2CCC2)c1 (stereo not drawn),–,–,–,-7.4,–,–
CC(C)Cc1nnc(NC(=O)CCC(=O)N2CCN(c3ccc(Cl)cc3)CC2)s1,–,–,–,–,–,–
Cc1cccc(C)c1NC(=O)CN(C)C(=O)c1ccc2nc[nH]c2c1,–,–,–,–,–,–
